Measured values published in ChEMBL document CHEMBL5385966, “Synthesis and biological evaluation of new naphthalimide-thiourea derivatives as potent antimicrobial agents active against multidrug-resistant Staphylococcus aureus and Mycobacterium tuberculosis” (RSC Med Chem, 2024).
Converted amounts (≈) assume the structure as drawn. The source made the active and inactive calls. The calls are words filed in the database; no cut-off is given here.

Legend:
Staphylococcus aureus [1] = test: Antibacterial activity against Staphylococcus aureus ATCC 29213 assessed as bacterial growth inhibition incubated for 16 to 18 hrs by CLSI based antibiotic susceptibility testing method; assay type: functional; details: time 16-18 hrs
Outline: (§1)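 Broth microdilution in cation-adjusted Mueller-Hinton broth. Compounds were tested at […], with levofloxacin as reference and medium-only controls. Plates were incubated at 37 °C for 16-18 h. MIC was the lowest concentration with no visible growth; three independent determinations, each in duplicate.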

Staphylococcus aureus [2] = test: Antibacterial activity against methicillin/ceftriaxone/meropenem/gentamycin/vancomycin/teicoplanin-resistant Staphylococcus aureus VRS1 clinical isolate assessed as bacterial growth inhibition incubated for 16 to 18 hrs by CLSI based antibiotic susceptibility testing method; assay type: functional; details: time 16-18 hrs; outline: as §1
Staphylococcus aureus [3] = test: Antibacterial activity against methicillin/ceftriaxone/meropenem/vancomycin/teicoplanin-resistant Staphylococcus aureus VRS4 clinical isolate assessed as bacterial growth inhibition incubated for 16 to 18 hrs by CLSI based antibiotic susceptibility testing method; assay type: functional; details: time 16-18 hrs; outline: as §1
Mycobacteroides chelonae = test: Antimycobacterial activity against Mycobacteroides chelonae ATCC 35752 assessed as bacterial growth inhibition incubated for 72 hrs by resazurin dye based broth microdilution method; assay type: functional, organism-based
Outline: (§2)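 Broth microdilution in Middlebrook 7H9 with 10% ADC-Tween-80 (0.2% glycerol, 0.05% Tween-80), inoculum ~10⁶ cfu/mL. Compounds came from 10 mg/mL DMSO stocks and were tested as two-fold serial dilutions at 37 °C, 7 days for M. tuberculosis H37Rv and 72 h for NTM. Growth was read visually with PrestoBlue resazurin dye; MIC was the lowest concentration preventing growth. Triplicate determinations, each in duplicate.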

[4] = system: Mycolicibacterium fortuitum; test: Antimycobacterial activity against Mycobacterium fortuitum ATCC 6841 assessed as bacterial growth inhibition incubated for 72 hrs by resazurin dye based broth microdilution method; assay type: functional, organism-based; outline: as §2
Staphylococcus aureus [5] = test: Antibacterial activity against methicillin/ceftriaxone/meropenem/gentamycin/linezolid-resistant Staphylococcus aureus NRS10119 clinical isolate assessed as bacterial growth inhibition incubated for 16 to 18 hrs by CLSI based antibiotic susceptibility testing method; assay type: functional; details: time 16-18 hrs; outline: as §1
Staphylococcus aureus [6] = test: Antibacterial activity against methicillin/ceftriaxone/meropenem-resistant Staphylococcus aureus NRS10186 clinical isolate assessed as bacterial growth inhibition incubated for 16 to 18 hrs by CLSI based antibiotic susceptibility testing method; assay type: functional; details: time 16-18 hrs; outline: as §1
Acinetobacter baumannii = test: Antibacterial activity against Acinetobacter baumannii BAA 1605 assessed as bacterial growth inhibition incubated for 16 to 18 hrs by CLSI based antibiotic susceptibility testing method; assay type: functional, organism-based; details: time 16-18 hrs; outline: as §1
[7] = system: Mycobacteroides abscessus; test: Antimycobacterial activity against Mycobacterium abscessus ATCC 19977 assessed as bacterial growth inhibition incubated for 72 hrs by resazurin dye based broth microdilution method; assay type: functional, organism-based; outline: as §2
Staphylococcus aureus [8] = test: Antibacterial activity against methicillin/ceftriaxone/meropenem/gentamycin/linezolid-resistant Staphylococcus aureus NRS10100 clinical isolate assessed as bacterial growth inhibition incubated for 16 to 18 hrs by CLSI based antibiotic susceptibility testing method; assay type: functional; details: time 16-18 hrs; outline: as §1
[9] = system: Mycobacterium tuberculosis; test: Antimycobacterial activity against Mycobacterium tuberculosis H37Rv ATCC 27294 assessed as bacterial growth inhibition incubated for 7 days by resazurin dye based broth microdilution method; assay type: functional; details: H37Rv ATCC 27294, 168 h, time 7 day; outline: as §2
Staphylococcus aureus [10] = test: Antibacterial activity against methicillin/ceftriaxone/meropenem-resistant Staphylococcus aureus NRS10198 clinical isolate assessed as bacterial growth inhibition incubated for 16 to 18 hrs by CLSI based antibiotic susceptibility testing method; assay type: functional; details: time 16-18 hrs; outline: as §1
Staphylococcus aureus [11] = test: Antibacterial activity against methicillin/ceftriaxone-resistant Staphylococcus aureus NRS10194 clinical isolate assessed as bacterial growth inhibition incubated for 16 to 18 hrs by CLSI based antibiotic susceptibility testing method; assay type: functional; details: time 16-18 hrs; outline: as §1
Klebsiella pneumoniae = test: Antibacterial activity against Klebsiella pneumoniae BAA 1705 assessed as bacterial growth inhibition incubated for 16 to 18 hrs by CLSI based antibiotic susceptibility testing method; assay type: functional, organism-based; details: time 16-18 hrs; outline: as §1
Staphylococcus aureus [12] = test: Antibacterial activity against methicillin/ceftriaxone/meropenem-resistant Staphylococcus aureus NRS10191 clinical isolate assessed as bacterial growth inhibition incubated for 16 to 18 hrs by CLSI based antibiotic susceptibility testing method; assay type: functional; details: time 16-18 hrs; outline: as §1
Staphylococcus aureus [13] = test: Antibacterial activity against methicillin/ceftriaxone/meropenem-resistant Staphylococcus aureus NRS10129 clinical isolate assessed as bacterial growth inhibition incubated for 16 to 18 hrs by CLSI based antibiotic susceptibility testing method; assay type: functional; details: time 16-18 hrs; outline: as §1
Escherichia coli = test: Antibacterial activity against Escherichia coli ATCC 25922 assessed as bacterial growth inhibition incubated for 16 to 18 hrs by CLSI based antibiotic susceptibility testing method; assay type: functional, organism-based; details: time 16-18 hrs; outline: as §1
Staphylococcus aureus [14] = test: Antibacterial activity against methicillin/ceftriaxone/meropenem/vancomycin/teicoplanin-resistant Staphylococcus aureus VRS12 clinical isolate assessed as bacterial growth inhibition incubated for 16 to 18 hrs by CLSI based antibiotic susceptibility testing method; assay type: functional; details: time 16-18 hrs; outline: as §1
Pseudomonas aeruginosa = test: Antibacterial activity against Pseudomonas aeruginosa ATCC 27853 assessed as bacterial growth inhibition incubated for 16 to 18 hrs by CLSI based antibiotic susceptibility testing method; assay type: functional, organism-based; details: time 16-18 hrs; outline: as §1
Staphylococcus aureus [15] = test: Antibacterial activity against methicillin/ceftriaxone/meropenem-resistant Staphylococcus aureus NRS10192 clinical isolate assessed as bacterial growth inhibition incubated for 16 to 18 hrs by CLSI based antibiotic susceptibility testing method; assay type: functional; details: time 16-18 hrs; outline: as §1
Staphylococcus aureus [16] = test: Antibacterial activity against methicillin-sensitive Staphylococcus aureus ATCC 29213 clinical isolate assessed as bacterial growth inhibition incubated for 16 to 18 hrs by CLSI based antibiotic susceptibility testing method; assay type: functional; details: time 16-18 hrs; outline: as §1
Staphylococcus aureus [17] = test: Antibacterial activity against methicillin/ceftriaxone/meropenem-resistant Staphylococcus aureus NRS10193 clinical isolate assessed as bacterial growth inhibition incubated for 16 to 18 hrs by CLSI based antibiotic susceptibility testing method; assay type: functional; details: time 16-18 hrs; outline: as §1

SMILES	MIC (Staphylococcus aureus [1])	growth inhibition (GI) (Mycobacteroides chelonae)	growth inhibition (GI) [4]	growth inhibition (GI) (Acinetobacter baumannii)	growth inhibition (GI) [7]	MIC [9]	growth inhibition (GI) (Klebsiella pneumoniae)	growth inhibition (GI) (Escherichia coli)	growth inhibition (GI) (Pseudomonas aeruginosa)	further results
C[C@H]1COc2c(N3CCN(C)CC3)c(F)cc3c(=O)c(C(=O)O)cn1c23 [LEVOFLOXACIN ANHYDROUS]	0.063 µg/mL (≈ 0.174 µM)	inactive	inactive	inactive	inactive	0.6 µg/mL (≈ 1.66 µM)	inactive	inactive	inactive	MIC (Staphylococcus aureus [2]): 32 µg/mL (≈ 88.6 µM); MIC (Staphylococcus aureus [3]): > 64 µg/mL; MIC (Staphylococcus aureus [5]): 16 µg/mL (≈ 44.3 µM); MIC (Staphylococcus aureus [6]): 4 µg/mL (≈ 11.1 µM); MIC (Staphylococcus aureus [8]): 0.125 µg/mL (≈ 0.346 µM); MIC (Staphylococcus aureus [10]): 32 µg/mL (≈ 88.6 µM); MIC (Staphylococcus aureus [11]): 0.125 µg/mL (≈ 0.346 µM); MIC (Staphylococcus aureus [12]): 16 µg/mL (≈ 44.3 µM); MIC (Staphylococcus aureus [13]): 0.25 µg/mL (≈ 0.692 µM); MIC (Staphylococcus aureus [14]): 32 µg/mL (≈ 88.6 µM); MIC (Staphylococcus aureus [15]): 8 µg/mL (≈ 22.1 µM); MIC (Staphylococcus aureus [16]): 0.25 µg/mL (≈ 0.692 µM); MIC (Staphylococcus aureus [17]): 32 µg/mL (≈ 88.6 µM)
O=C(CCN1C(=O)c2cccc3cccc(c23)C1=O)NC1CCN(C(=S)Nc2ccc(Cl)cc2)CC1	> 64 µg/mL	inactive	inactive	inactive	inactive	> 64 µg/mL	inactive	inactive	inactive	
O=C1c2cccc3cccc(c23)C(=O)N1CCN1CCN(C(=S)Nc2ccc(Cl)c(Cl)c2)CC1	> 64 µg/mL	inactive	inactive	inactive	inactive	> 64 µg/mL	inactive	inactive	inactive	
Cc1ccc(NC(=S)N2CCN(CCN3C(=O)c4cccc5cccc(c45)C3=O)CC2)cc1	> 64 µg/mL	inactive	inactive	inactive	inactive	> 64 µg/mL	inactive	inactive	inactive	
O=C1c2cccc3cccc(c23)C(=O)N1CCN1CCN(C(=S)NC2CC2)CC1	> 64 µg/mL	inactive	inactive	inactive	inactive	> 64 µg/mL	inactive	inactive	inactive	
C[C@@H](O)[C@H]1C(=O)N2C(C(=O)O)=C(S[C@@H]3CN[C@H](C(=O)N(C)C)C3)[C@H](C)[C@H]12 [MEROPENEM]										MIC (Staphylococcus aureus [2]): 64 µg/mL (≈ 167 µM); MIC (Staphylococcus aureus [3]): 64 µg/mL (≈ 167 µM); MIC (Staphylococcus aureus [5]): 64 µg/mL (≈ 167 µM); MIC (Staphylococcus aureus [6]): 4 µg/mL (≈ 10.4 µM); MIC (Staphylococcus aureus [8]): 32 µg/mL (≈ 83.4 µM); MIC (Staphylococcus aureus [10]): 64 µg/mL (≈ 167 µM); MIC (Staphylococcus aureus [11]): 1 µg/mL (≈ 2.61 µM); MIC (Staphylococcus aureus [12]): 64 µg/mL (≈ 167 µM); MIC (Staphylococcus aureus [13]): 2 µg/mL (≈ 5.22 µM); MIC (Staphylococcus aureus [14]): 8 µg/mL (≈ 20.9 µM); MIC (Staphylococcus aureus [15]): 4 µg/mL (≈ 10.4 µM); MIC (Staphylococcus aureus [16]): 0.125 µg/mL (≈ 0.326 µM); MIC (Staphylococcus aureus [17]): 64 µg/mL (≈ 167 µM)
Cc1ccc(NC(=S)N2CCN(C(=O)CCN3C(=O)c4cccc5cccc(c45)C3=O)CC2)cc1	> 64 µg/mL	inactive	inactive	inactive	inactive	> 64 µg/mL	inactive	inactive	inactive	
